Results on two molecules are retold here after ChEMBL document CHEMBL1629441, “Synthesis, in vitro and in vivo biological evaluation, and comprehensive understanding of structure-activity relationships of dipeptidyl boronic acid proteasome inhibitors constructed from β-amino acids” (J Med Chem, 2010).

For one data set, the system named is HL-60. Put plainly: Cytotoxicity against human HL60 cells after 72 hrs by MTT assay. In kind it is functional, cell-based. Conditions: HL-60, 72 h. The gist of the method: (§1)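 MTT growth assay: 3000 cells per well seeded, after 24 h exposed to 10 drug concentrations for 72 h, then MTT (5 mg/mL stock) 4 h at 37 °C. Formazan dissolved in DMSO, absorbance at 540 nm. Points in triplicate; IC50 is mean of at least three independent determinations. Cells grown at 37 °C, 5% CO2 with FBS.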
A general note: Tetrazolium dyes change colour on reduction, which living cells bring about.

In data set [1] the test system is Rattus norvegicus. Put plainly: Toxicity in Sprague-Dawley rat assessed as incidence of mortality at 1 mg/kg, iv after 10 hrs. More on the design: dose 1 mg/kg, route intravenous. In kind it is organism-based. Conditions: in vivo. Summed up: (§2)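 Male SD rats dosed once at 1.0 mg/kg, iv bolus or intragastric, during the PK study. Dosing solution 0.5 mg/mL in 1% ethanol, 1% Tween80, 98% buffered saline. Animals observed for death and toxic reactions over 10 h. n = 4 per PK group.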

For a further data set, the system named is SW480. Nature of the data set: Cytotoxicity against human SW480 cells after 72 hrs by MTT assay. Type of data set: functional, cell-based. Conditions: SW480, 72 h. Summed up:
as §1

Another data set relates to SK-OV-3. Nature of the data set: Cytotoxicity against human SKOV3 cells after 72 hrs by MTT assay. Type of data set: functional, cell-based. Conditions: SK-OV-3, 72 h. Summed up: as §1
A further data set has as its system A549. Nature of the data set: Cytotoxicity against human A549 cells after 72 hrs by MTT assay. Type of data set: functional, cell-based. Conditions: A549, 72 h. The gist of the method: as §1
For the next data set, the system named is PC-3. Put plainly: Cytotoxicity against human PC3 cells after 72 hrs by MTT assay. Type of data set: functional, cell-based. Conditions: PC-3, 72 h. The gist of the method:
as §1

The next data set deals with HepG2. Nature of the data set: Cytotoxicity against human HepG2 cells after 72 hrs by MTT assay. In kind it is functional, cell-based. Conditions: HepG2, 72 h. The gist of the method: as §1
Another data set deals with BXPC-3. Put plainly: Cytotoxicity against human BxPC3 cells after 72 hrs by MTT assay. Conditions: BXPC-3, 72 h. In kind it is functional, cell-based. The gist of the method: as §1
Data set [2] is described as follows: Cytotoxicity against human RPMI18226 cells after 72 hrs by MTT assay. Type of data set: functional, cell-based. Conditions: RPMI18226, 72 h. The gist of the method:
as §1

Data set [3] is described as follows: Inhibition of human 20S proteasome chymotrypsin-like activity by fluorimetric assay. Conditions: read-out: IC50. The gist of the method: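 Human 20S proteasome preincubated with test compound, then Suc-Leu-Leu-Val-Tyr-AMC hydrolysis monitored 1 h at 37 °C by fluorescence (excitation 360 nm, 465 nm). Buffer pH 7.5: 20 mM Tris, 1 mM DTT, 10% glycerol, 0.02% (w/v) SDS; DMSO 3% (v/v) final. IC50 from five concentrations, each in duplicate; bortezomib standard.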

Data set [4] is described as follows: Mean residence time (0-t) in Sprague-Dawley rat at 1 mg/kg, ig. On the set-up: dose 1 mg/kg, route intragastric. Conditions: in vivo, po. In kind it is ADME, organism-based. Summed up:
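Male SD rats dosed intragastrically at 1.0 mg/kg from 0.5 mg/mL solution in 1% ethanol, 1% Tween80, 98% buffered saline. Heparinized blood (n = 4) centrifuged 4000 rpm, 5 min, 4 °C; plasma lower limit of detection 5 ng/mL.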

For data set [5], the system named is Rattus norvegicus. Put plainly: Toxicity in Sprague-Dawley rat assessed as incidence of mortality at 1 mg/kg, ig after 10 hrs. In kind it is organism-based. More on the design: dose 1 mg/kg, route intragastric. Conditions: in vivo, po. The gist of the method: as §2
Data set [6] can be described thus: Mean residence time (0-t) in Sprague-Dawley rat at 1 mg/kg, iv. Conditions: in vivo. More on the design: dose 1 mg/kg, route intravenous. Type of data set: ADME, organism-based. Summed up: (§3)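 Male SD rats given single 1.0 mg/kg iv bolus of solution (0.5 mg/mL) in 1% ethanol, 1% Tween80, 98% buffered saline. Heparinized blood samples (n = 4) centrifuged 4000 rpm, 5 min, 4 °C; plasma concentrations used to derive PK parameters.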

Data set [7] in a line: Systemic clearance in Sprague-Dawley rat at 1 mg/kg, iv. Type of data set: ADME, organism-based. More on the design: dose 1 mg/kg, route intravenous. Conditions: in vivo. The gist of the method: as §3
Data set [8] in a line: Terminal half life in Sprague-Dawley rat at 1 mg/kg, iv. In kind it is ADME, organism-based. On the set-up: dose 1 mg/kg, route intravenous. Conditions: in vivo. The gist of the method:
as §3

Data set [9] in a line: AUC (0-t) in Sprague-Dawley rat at 1 mg/kg, iv. In kind it is ADME, organism-based. More on the design: dose 1 mg/kg, route intravenous. Conditions: plasma. Summed up:
as §3

Data set [10] in a line: Apparent volume of distribution in Sprague-Dawley rat at 1 mg/kg, iv. Type of data set: ADME, organism-based. On the set-up: dose 1 mg/kg, route intravenous. Conditions: in vivo, read-out: Vz. Summed up: as §3
Data set [11] is described as follows: Cmax in Sprague-Dawley rat at 1 mg/kg, iv. In kind it is ADME, organism-based. More on the design: dose 1 mg/kg, route intravenous. Conditions: in vivo. Summed up: as §3
The nature of data set [12]: Tmax in Sprague-Dawley rat at 1 mg/kg, iv. Type of data set: ADME, organism-based. More on the design: dose 1 mg/kg, route intravenous. Conditions: in vivo. The gist of the method:
as §3

For `CC(C)C[C@H](NC(=O)[C@H](Cc1ccccc1)NC(=O)c1cnccn1)B(O)O` [BORTEZOMIB], the IC50 (as a rule, the concentration at which inhibition is half-maximal) with HL-60 was 3.5 nM; with SW480, 12.3 nM; with SK-OV-3, 66.8 nM; in the data set on A549, 13.9 nM; with PC-3 it was 8.3 nM; in the data set on HepG2, 25.2 nM. The IC50 stood at 19.4 nM with BXPC-3, 3.5 nM in [2] and 1.54 nM in data set [3]. Further, the Activity result with Rattus norvegicus [1] and in the data set with Rattus norvegicus [5] was “Toxic” throughout. Besides, the MRT last (usually a mean duration of stay, worked out from the concentration-time curve) in data set [4] came to 7.69 h; in data set [6] it was 1.4 h.

For `CC(C)C[C@H](NC(=O)CC(NC(=O)c1ccc2ccccc2c1)c1cccc(F)c1)B(O)O` (stereo partly specified), the half-maximal inhibitory concentration (IC50) in the data set on HL-60 was determined as 530 nM; in the data set with SW480 it was 2380 nM; in the data set on SK-OV-3, 8770 nM; in the data set with A549, 2020 nM; in the data set with PC-3, 2990 nM; with HepG2, 6990 nM. The concentration for half-maximal inhibition (IC50) in the data set with BXPC-3 came to 3540 nM; in data set [2], 330 nM; in data set [3], 3.01 nM. In [7], the clearance (commonly the rate of elimination divided by the concentration) is 9.6 mL/min/kg. For the same molecule, the Activity entry in the data set with Rattus norvegicus [1] and with Rattus norvegicus [5] was “Non-toxic” throughout. In addition, the half-life (usually the time needed for the level to fall by half in the phase considered) in [8] was 4.5 h. In data set [9], the area under the curve AUC(0-t) (commonly the area under the concentration-time curve up to a stated or last time point) amounted to 1710 ng·h/mL. The Vd in [10] was found to be 3.9 L/kg. Moreover, the highest level in [11] (Cmax) was 5790 ng/mL. Moreover, the Tmax (as a rule, the time from dosing to the highest level) in data set [12] amounted to 1.8 min. This molecule had a mean residence time MRT last in [6] of 1.4 h.
